High-throughput results (PubChem)
In the library only some 3.4% were active in any assay of this set; here they are far more common.
Wee1 degr inh: human Wee1 degradation inhibition, primary screen. reporter increase, % at 5 µM. HeLa Luc-Wee1K328M stability, luciferase luminescence; 100% = proteasome inhibitor MG132 effect. AID 1321. actives 1.2% (n = 220,000);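 active = activation above the mean of all tested compounds plus 3 SD, set per screening run, cut at about 8.8% in these data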;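 also: cells exposed to compound for 20 h before luminescence read; 0% = DMSO alone and 100% = MG132 at 30 µM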
PHOSPHO1 inh: inhibitors of human PHOSPHO1 phosphatase | Q8TCT1 | recombinant PHOSPHO1, absorbance phosphatase assay | inhibition, % at 13.3 µM | actives 1.1% (n = 290,000) | AID 1565; in the data active = inhibition above about 60%
HMGR II inh: E. faecalis class II HMG-CoA reductase inhibition; purified E. faecalis HMGR, NADPH absorbance 340 nm kinetic; inhibition, % at 10 µM; actives 0.41% (n = 190,000); AID 1066;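 active = inhibition above a set limit, the median over all tested compounds plus 3 SD, cut at about 9.5% in these data; inconclusive = no clear call, values can overlap the other calls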;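 also: enzyme runs in reverse so mevalonate oxidation gives rising NADPH absorbance; 0% = complete reaction with DMSO and 100% = background rate lacking mevalonate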
Runt-SMMHC FRET: Runt domain-CBFb-SMMHC interaction inhibition. Q01196+Q13951. Cerulean-Runt/Venus-CBFb-SMMHC FRET ratio 530/480, 1 h. inhibition, % at 20 µM. actives 0.74% (n = 220,000). AID 1434;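 active = mean inhibition across duplicate retests at 20 µM reaching about 50%, limit read from the data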;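 also: 0% = DMSO wells and 100% = wells with excess untagged CBFb-SMMHC; inhibitors lower the FRET ratio by blocking Runt binding to CBFb-SMMHC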
Target sequence (Q01196 whole entry, looked up, the tested form may be a part): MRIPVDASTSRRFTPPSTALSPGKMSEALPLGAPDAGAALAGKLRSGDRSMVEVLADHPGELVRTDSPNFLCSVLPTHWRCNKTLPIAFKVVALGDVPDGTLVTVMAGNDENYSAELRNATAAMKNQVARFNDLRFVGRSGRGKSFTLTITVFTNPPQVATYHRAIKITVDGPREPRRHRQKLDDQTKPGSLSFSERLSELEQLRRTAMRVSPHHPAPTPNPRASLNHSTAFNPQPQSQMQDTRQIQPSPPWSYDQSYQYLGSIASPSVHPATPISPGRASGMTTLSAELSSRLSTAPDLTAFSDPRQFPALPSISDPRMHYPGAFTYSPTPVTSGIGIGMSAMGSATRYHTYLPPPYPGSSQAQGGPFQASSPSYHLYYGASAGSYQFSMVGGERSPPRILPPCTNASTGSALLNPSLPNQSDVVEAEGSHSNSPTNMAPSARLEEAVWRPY
Target sequence (Q13951 whole entry, looked up, the tested form may be a part): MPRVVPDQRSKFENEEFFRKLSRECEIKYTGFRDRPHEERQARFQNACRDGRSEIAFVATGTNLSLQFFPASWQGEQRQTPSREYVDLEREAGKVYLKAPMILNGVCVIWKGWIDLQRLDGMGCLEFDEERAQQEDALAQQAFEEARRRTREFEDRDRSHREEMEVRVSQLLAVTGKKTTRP
RanGTP-Impb inh: disruptors of Ran-importin-beta complex formation – biochemical, FRET, CFP-Ran, YFP-importin-beta, homogeneous, primary screen | cell-free CFP-Ran/YFP-importin-beta FRET ratio | actives 1.1% (n = 300,000) | inhibition, % (test concentration not listed) | AID 2216;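 active = more than half of the replicate wells show a fall in the fluorescence ratio signal beyond about 16%, limit read from the data, passing the limit was not always enough; inconclusive = exactly half of the replicate wells pass the set limit; inactive = fewer than half of replicates pass the limit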;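 also: 0% = DMSO wells and 100% = Ran loaded with GDP instead of GTP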
Runt-CBFb FRET: blocks binding of human RUNX1 Runt domain to CBFb; Cerulean-Runt/Venus-CBFb FRET ratio 530/480, 1 h; inhibition, % at 20 µM; actives 0.46% (n = 220,000);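 active = inhibition over about 50% at 20 µM in the single-dose screen, limit read from the data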;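 also: 0% = DMSO wells and 100% = excess unlabeled CBFb competitor control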
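Buffer or medium: Tris pH 7.5 buffer with BSA. Assay system: Cerulean-labeled Runt domain protein. Amount: each fluorescent fusion protein 100 nM. Read-out basis: loss of energy transfer signal. Incubation: 1 h compound exposure, room temperature. Probe or stimulus: Venus-CBFb binding partner, 100 nM. Detection: FRET, excitation 422 nm, emission at 530 and 480 nm.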
Wee1 stab conf: confirmation of human Wee1 degradation inhibitors; shares compounds with Wee1 degr inh; HeLa Luc-Wee1K328M degradation, luminescence; vehicle 0%, proteasome-blocked wells 100%; activation, % at 5 µM; actives 4% (n = 1,100); AID 1410; in the data active = activation above about 8.9%
An asterisk follows results filed as active.

How did COc1cc2c(cc1NC(=O)CN(C)Cc1cccc(OC)c1OC)oc1ccccc12 do in these assays?
Wee1 degr inh: -1.1; PHOSPHO1 inh: 15.8; HMGR II inh: 2.1; Runt-SMMHC FRET: -4.4; RanGTP-Impb inh: -2.4; Runt-CBFb FRET: -4.1

How did O=C(O)c1ccc2nc3c(nc2c1)-c1ccccc1C3=O do in these assays?
Wee1 degr inh: 17.1*; PHOSPHO1 inh: 10.8; HMGR II inh: -3.8; Runt-SMMHC FRET: -7.8; RanGTP-Impb inh: inconclusive; Runt-CBFb FRET: -2.5; Wee1 stab conf: 5.0

How did CC(=O)N1CCc2cc(N=NC3=C(O)CC(C)(C)CC3=O)ccc21 do in these assays?
Wee1 degr inh: 17.2*; PHOSPHO1 inh: 23.6; HMGR II inh: -2.4; Runt-SMMHC FRET: -43.3; RanGTP-Impb inh: -9.4; Runt-CBFb FRET: -21.4; Wee1 stab conf: -1.1

How did CC(=O)c1cc2c(ccc3ccccc32)oc1=O do in these assays?
PHOSPHO1 inh: 29.1; RanGTP-Impb inh: 116.2*

How did CC1CCCCN1C(=O)CCn1c(=S)oc2ccccc21 (centres undefined) do in these assays?
Wee1 degr inh: -1.5; PHOSPHO1 inh: 23.1; Runt-SMMHC FRET: 0.2; RanGTP-Impb inh: -3.1; Runt-CBFb FRET: 0.0

What do the screens show for `N#CC1(NC(=O)COc2ccc(S(=O)(=O)N3CCCC3)cc2[N+](=O)[O-])CCCCC1`?
RanGTP-Impb inh: -6.1

What do the screens show for `c1ccc2c(-c3c[nH]c4ccccc34)c3ccccc3nc2c1`?
Wee1 degr inh: 12.2*; PHOSPHO1 inh: 5.4; HMGR II inh: -1.1; Runt-SMMHC FRET: 55.9; RanGTP-Impb inh: 1.4; Runt-CBFb FRET: 25.5; Wee1 stab conf: 1.2

What do the screens show for `COc1cccc(C2=CC(c3cccc(OC)c3OC)n3nnnc3N2)c1` (centres undefined)?
Wee1 degr inh: 11.4*; PHOSPHO1 inh: 5.0; HMGR II inh: 0.3; Runt-SMMHC FRET: -9.1; RanGTP-Impb inh: -4.3; Runt-CBFb FRET: -2.5; Wee1 stab conf: 11.8*

Results for C/C(=N\NC(=O)c1ccc(N2CCCC2=O)cc1)c1ccncc1 ?
Wee1 degr inh: 14.9*; PHOSPHO1 inh: 32.1; Runt-SMMHC FRET: 0.4; RanGTP-Impb inh: -0.5; Runt-CBFb FRET: 0.6; Wee1 stab conf: 0.4

What do the screens show for `Nc1nnc(-c2ccc(Cl)cc2)s1`?
Wee1 degr inh: 11.5*; PHOSPHO1 inh: -1.3; HMGR II inh: -0.1; Runt-SMMHC FRET: -5.6; RanGTP-Impb inh: inconclusive; Runt-CBFb FRET: -0.4; Wee1 stab conf: 5.3

Results for O=S1(=O)N=C(Nc2ccc(N3CCOCC3)c(Cl)c2)c2ccccc21 ?
Wee1 degr inh: 11.0*; PHOSPHO1 inh: 27.7; HMGR II inh: 6.4; Runt-SMMHC FRET: -1.9; RanGTP-Impb inh: 3.5; Runt-CBFb FRET: 0.3; Wee1 stab conf: 5.8

What do the screens show for `CC(C)(C)Nc1nc(OCC(F)(F)F)nc(OCC(F)(F)F)n1`?
Wee1 degr inh: -0.3; PHOSPHO1 inh: 16.5; HMGR II inh: 0.0; Runt-SMMHC FRET: -1.7; RanGTP-Impb inh: 4.7; Runt-CBFb FRET: -1.7

Results for CN(C)c1ccc(C(=O)OCC(=O)NC2CCCCC2)cc1 ?
Wee1 degr inh: 1.6; PHOSPHO1 inh: 0.1; HMGR II inh: 1.3; Runt-SMMHC FRET: 1.0; RanGTP-Impb inh: -3.4; Runt-CBFb FRET: 0.3

How did CC1(C)CC2(CCO1)OC(=O)CC2C(=O)Nc1c(Cl)cccc1Cl (centres undefined) do in these assays?
Wee1 degr inh: 0.2; PHOSPHO1 inh: 8.1; Runt-SMMHC FRET: -4.0; RanGTP-Impb inh: -1.4; Runt-CBFb FRET: 0.9

Results for CC(C)CCC(C)NC(=O)CN1C(=O)NC(C)(c2ccc3ccccc3c2)C1=O (centres undefined) ?
PHOSPHO1 inh: 28.0; RanGTP-Impb inh: 3.3

What do the screens show for `COc1ccc(OC)c2[nH]c(=O)c(CCNC(=O)CC(C)C)cc12`?
Wee1 degr inh: 11.0*; PHOSPHO1 inh: 7.1; HMGR II inh: -3.6; Runt-SMMHC FRET: -10.4; RanGTP-Impb inh: -3.9; Runt-CBFb FRET: -1.9; Wee1 stab conf: 0.3

What do the screens show for `COc1ccc(-n2nc3cc(C)c(NC(C)=O)cc3n2)cc1`?
Wee1 degr inh: 11.9*; PHOSPHO1 inh: 10.5; HMGR II inh: -4.3; Runt-SMMHC FRET: -1.0; RanGTP-Impb inh: -0.1; Runt-CBFb FRET: 0.3; Wee1 stab conf: -4.3

Results for Cc1ccc(NS(=O)(=O)c2ccc(NS(=O)(=O)c3cccs3)cc2)cc1 ?
Wee1 degr inh: 10.9*; PHOSPHO1 inh: -10.7; HMGR II inh: -0.2; Runt-SMMHC FRET: -4.4; RanGTP-Impb inh: 3.3; Runt-CBFb FRET: -5.7; Wee1 stab conf: 0.3

What do the screens show for `NC(=O)c1cc2ccccc2oc1=NCc1ccccc1`?
Wee1 degr inh: -0.1; PHOSPHO1 inh: 21.5; HMGR II inh: -2.3; Runt-SMMHC FRET: 1.8; RanGTP-Impb inh: 6.4; Runt-CBFb FRET: -3.4

How did O=C(CSc1nc2[nH]ncc2c(=O)n1-c1ccccc1)N1CCCCCC1 do in these assays?
Wee1 degr inh: 11.5*; PHOSPHO1 inh: 36.8; HMGR II inh: -4.5; Runt-SMMHC FRET: -3.2; RanGTP-Impb inh: -3.1; Runt-CBFb FRET: -1.0; Wee1 stab conf: 1.8

Results for O=c1[nH][nH]c2ccccc2c1=O ?
Wee1 degr inh: 14.3*; PHOSPHO1 inh: -9.9; Runt-SMMHC FRET: -3.3; RanGTP-Impb inh: 0.0; Runt-CBFb FRET: -0.3; Wee1 stab conf: 2.3

How did Cc1nc(NC(=O)c2ccc(Br)o2)sc1C do in these assays?
Wee1 degr inh: 11.3*; PHOSPHO1 inh: 17.1; HMGR II inh: -3.7; Runt-SMMHC FRET: -0.9; RanGTP-Impb inh: 0.3; Runt-CBFb FRET: 4.1; Wee1 stab conf: 2.0

What do the screens show for `C/C(=N\Nc1nc(-c2cc(C)ccc2C)cs1)c1cc2ccccc2oc1=O`?
Wee1 degr inh: 0.3; PHOSPHO1 inh: -11.9; HMGR II inh: -2.0; Runt-SMMHC FRET: -7.0; RanGTP-Impb inh: 2.9; Runt-CBFb FRET: -1.7

How did CC(=O)Nc1ccc(NC(=O)Cn2c(=O)n(-c3ccc(F)cc3)c(=O)c3oc4ccccc4c32)cc1 do in these assays?
Wee1 degr inh: 1.0; PHOSPHO1 inh: 44.0; HMGR II inh: -0.1; Runt-SMMHC FRET: -0.1; RanGTP-Impb inh: 0.6; Runt-CBFb FRET: -3.3
